Assay results published in article PMC10757425 (Toxicology, 2023).
Entries after “also recorded” stand apart in the source; their conditions may differ.

Key:
[1] = In vitro release from polymeric implants; conditions: after 28 days
[2] = In vivo exposure dosimetry: 4-52 remaining in retrieved subcutaneous implants; design: species or system Sprague-Dawley rats; conditions: for In vivo exposure: 4-52 remaining in the implant / In vivo exposure: 4-52 remaining in the implant (%): subcutaneous implant, 28 days, male rats
In short: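 Male rats carried s.c. implants (0, 1, 5 or 10% w/w; 1.3 ± 0.1 mg/g bw) from PND 28 for 28 days. Retrieved implants were dissolved in 10 mL DCM, diluted 3-fold and read by UV/Vis at 285 nm against a matrix-matched calibration curve. Internal dose was taken as total load minus remaining amount, assuming 100% bioavailability.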

[3] = General toxicity assessment; format: in vivo, Sprague-Dawley rats
In short: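 Rats arrived at 21 days old and were acclimated 7 days. At PND 28, under isoflurane with 1 mg/kg s.c. meloxicam, they received s.c. implants with 0, 1, 5 or 10% w/w test compound (1.3 ± 0.1 mg/g bw), n=15/group. Surgical site and behaviour were checked daily for 5 days. At PND 56, blood was taken by cardiac puncture, rats were perfused with cold PBS and organs harvested.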

Sprague-Dawley rats [4] = assay: Histopathology; format: in vivo; conditions: for prevalence of minimal liver inflammation (% of evaluated slides): sham 37.5%
In short: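 After 28 days of implant exposure, brain, accessory lobe of right lung and left lateral liver lobe were formalin-fixed and H&E stained (8 rats/group, 2 per cohort, random). A veterinary pathologist scored brain regions (prefrontal cortex, striatum, hippocampus, cerebellum) and lung and liver for inflammation (any immune cells), hemorrhage, edema, necrosis, apoptosis and morphology. Brain was also scored for gliosis; lung and liver for extramedullary hematopoiesis.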

Sprague-Dawley rats [5] = assay: Y-maze; format: in vivo
Sprague-Dawley rats [6] = assay: Open Field Test; format: in vivo; conditions: between the groups at any time epoch, two-way ANOVA
In short: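 Implant-exposed rats (n=15/group) were tested blind during exposure days 24–28. The opaque rectangular arena (~5000 cm2, 50 cm walls) was divided into central and outer zones. Each rat started in the center and explored freely for 30 min on two consecutive days. Overhead video tracking recorded distance travelled in 5-min epochs. Analysis: two-way ANOVA.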

Sprague-Dawley rats [7] = assay: Hole Board Test; format: in vivo
In short: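 Implant-exposed rats (n=15/group) were tested blind on exposure days 24–28. Each rat was released centrally for 5 min. Distance and head dips (ears passing through a hole) were video-tracked. Analysis: one-way ANOVA with Fisher's LSD; mean ± SD.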

Sprague-Dawley rats [8] = assay: Elevated Plus Maze; format: in vivo
[9] = OH-PCB disposition in serum and tissues by GC-MS/MS; format: in vivo, Sprague-Dawley rats; conditions: for detection in serum, brain, liver, and lung / rank order of levels across serum and tissues: male rats, 28 days of 4-52 implant exposure
In short: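 Male Sprague-Dawley rats received a subcutaneous polymeric implant (1.3 ± 0.1 mg/g body weight) on the back at PND 28, loaded at 0, 1, 5 or 10% (w/w) test compound, for 28 days. Tissues (n=8/group) were homogenized in 2-propanol and liquid-liquid extracted, with surrogate-recovery and internal-standard correction. LOD came from sham tissues (mean + t0.01 × SD).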

[10] = 45-day study, female rats; ref Aqil et al., 2014; cited from earlier work
[11] = rats, dip-coated implants; ref Aqil et al. (2014); cited from earlier work
[12] = administered orally with corn oil; ref Rostami and Juhasz, 2011; cited from earlier work
rats = conditions: developmental exposure via the maternal diet, ref Boix et al., 2010; cited from earlier work

Oc1cc(Cl)c(-c2cc(Cl)ccc2Cl)cc1Cl [4-52, 2,2’,5,5’-tetrachlorobiphenyl-4-ol]
In vitro release: 4-52 remaining in the implant (%) ([1]; High group, 10% load): 5.2 ± 1.1%
In vitro release: 4-52 remaining in the implant (%) ([1]; Low group, 1% load): 3.4 ± 0.9%
In vitro release: 4-52 remaining in the implant (%) ([1]; Medium group, 5% load): 2.9 ± 1.8%
In vivo exposure: 4-52 remaining in the implant ([2]; High group, 10% load): 0.80 ± 0.40 mg
In vivo exposure: 4-52 remaining in the implant (%) ([2]; High group, 10% load): 6.9 ± 3.1%
In vivo exposure: 4-52 remaining in the implant ([2]; Low group, 1% load): 0.06 ± 0.02 mg
In vivo exposure: 4-52 remaining in the implant (%) ([2]; Low group, 1% load): 5.8 ± 2.3%
In vivo exposure: 4-52 remaining in the implant ([2]; Medium group, 5% load): 0.40 ± 0.20 mg
In vivo exposure: 4-52 remaining in the implant (%) ([2]; Medium group, 5% load): 6.3 ± 2.8%
4-52 left in the implants after in vivo exposure ([2]; after 28 days of exposure, range over loads): 5.8-6.9%
implantation site ([3]; end of 28-day study): no signs of adverse effects
adverse outcomes throughout the study ([3]; implants with 0, 1, 5 or 10% of 4-52, 28 days): No adverse outcomes
body weight gain ([3]; implants with 1, 5, 10% 4-52 vs sham, 28 days): No significant differences
other organ weights ([3]; subcutaneous 4-52 exposure, 28 days): no significant effects; also recorded: no other organ weights were affected
relative liver weight (% of body weight) ([3]; subcutaneous 4-52 exposure, 28 days, p < 0.001): decreased dose-dependently; also recorded: significant decrease
histopathological evaluation of brain and lung (Sprague-Dawley rats [4]; exposed or sham rats, 28 days): no overt treatment-specific lesions
prevalence of minimal liver inflammation (% of evaluated slides) (Sprague-Dawley rats [4]; high dose group): 75%
prevalence of minimal liver inflammation (% of evaluated slides) (Sprague-Dawley rats [4]; low dose group): 12.5%
prevalence of minimal liver inflammation (% of evaluated slides) (Sprague-Dawley rats [4]; medium dose group): 25%
Y-maze percentage of spontaneous alternation (Sprague-Dawley rats [5]; all exposure groups, one-way ANOVA, p = 0.262): no significant changes; also recorded: did not affect
Y-maze total distance traveled (Sprague-Dawley rats [5]; all exposure groups, one-way ANOVA, p = 0.300): no significant changes
Y-maze number of total entries (Sprague-Dawley rats [5]; all exposure groups, one-way ANOVA, p = 0.342): no significant changes
Y-maze total distance traveled (Sprague-Dawley rats [5]; medium-exposed group vs sham, post hoc Fisher’s LSD, p = 0.067): trend to decrease; also recorded: trend of a decrease
Y-maze total number of entries (Sprague-Dawley rats [5]; medium-exposed group vs sham, post hoc Fisher’s LSD, p = 0.087): trend to decrease; also recorded: trend of a decrease
Open Field Test locomotor activity (travel distance) in 5 min epochs over 30 min (Sprague-Dawley rats [6]): no significant differences; also recorded: not altered
Hole Board Test total distance traveled (Sprague-Dawley rats [7]; exposed vs sham groups, one-way ANOVA, p = 0.297): no significant differences
Hole Board Test number of head dipping (Sprague-Dawley rats [7]; exposed vs sham groups, one-way ANOVA, p = 0.433): no significant differences; also recorded: did not affect
Hole Board Test total distance traveled (Sprague-Dawley rats [7]; medium-exposed rats, post hoc Fisher’s LSD, p = 0.071): slightly reduced; also recorded: trend of a decrease
Elevated Plus Maze time in the open arm (Sprague-Dawley rats [8]; high group, did not reach statistical significance, p = 0.076): marginally increased
Elevated Plus Maze time in the enclosed arm (Sprague-Dawley rats [8]; high-exposed group vs sham, post hoc Fisher’s LSD, p = 0.043): significantly decreased
Elevated Plus Maze distance traveled in the enclosed arm (Sprague-Dawley rats [8]; medium exposed group, post hoc Fisher’s LSD, p = 0.097): trend of reduction; also recorded: decreased
levels in serum and tissues versus 4-52 dose ([9]; all compartments): increased with increasing 4-52 doses
detection in serum, brain, liver, and lung [9]: detected
rank order of levels across serum and tissues [9]: serum >> liver > lung > brain

Clc1ccc(-c2cc(Cl)c(Cl)c(Cl)c2)cc1Cl [PCB 126]
released from polymeric implants in vivo [10]: 49%
liver weights compared to sham controls [11]: significantly increased

Clc1cc(Cl)c(-c2cc(Cl)c(Cl)cc2Cl)cc1Cl [PCB 153]
released from polymeric implants in vivo [10]: 73%

Oc1cc(Cl)c(-c2cc(Cl)c(O)cc2Cl)cc1Cl [4,4’-52, 4,4’-dihydroxy-2,2’,5,5’-tetrachlorobiphenyl]
detection in the brain ([9]; after 4-52 implant exposure): only found in the medium and high-dose groups
detection in the lung ([9]; after 4-52 implant exposure): detected
presence in the serum and liver ([9]; after 4-52 implant exposure): present in the serum and liver from all exposure groups
detection in serum, brain, liver, and lung [9]: detected
rank order of levels across serum and tissues [9]: serum > lung > liver > brain

Clc1ccc(Cl)c(-c2cc(Cl)ccc2Cl)c1 [PCB 52, 2,2’,5,5’-Tetrachlorobiphenyl]
oral bioavailability rate [12]: 52.9%
Y-maze performance (rats): did not affect
motor coordination (rats): impaired
